In ChEMBL document CHEMBL3994593, “Diterpenoids of the Cassane Type from Caesalpinia decapetala” (J Nat Prod, 2016) one finds IC50 data, which are given here for 14 compounds.

What all share (assay type): functional, cell-based
The test system of one experiment is A2780. As to the kind of experiment: Cytotoxicity against human A2780 cells assessed as reduction in cell viability after 48 hrs by MTT assay. Conditions: A2780, 48 h. In short, it runs like this:
(§1)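 Cells grown in RPMI 1640 with 10% FBS, penicillin/streptomycin, at 37 °C, 5% CO2. Seeded at 5000 cells/well, compounds added after 24 h, then 48 h incubation; MTT formazan read at 570 nm. Five concentrations (50, 25, 10, 2.5, 1 μM), 0.5% DMSO final, triplicate experiments; IC50 as mean ± SEM. Gemcitabine and cisplatin as positive controls.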
(In general: Formazan colour is commonly taken as a measure of viable cells.)

For a further experiment, the system named is B16. As to the kind of experiment: Cytotoxicity against mouse B16 cells assessed as reduction in cell viability after 48 hrs by MTT assay. Conditions: B16, 48 h. In short, it runs like this:
as §1

In the next experiment the test system is Panc02. As to the kind of experiment: Cytotoxicity against mouse Panc02 cells assessed as reduction in cell viability after 48 hrs by MTT assay. The conditions noted are these: Panc02, 48 h. In short, it runs like this:
as §1

For the next experiment, the system named is T-cell. Kind of experiment: Cytotoxicity against ConA-stimulated Balb/c mouse T cells assessed as reduction in cell viability after 48 hrs by MTT assay. In short, it runs like this:
(§2)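 Splenocytes from three male Balb/c mice (4−6 weeks); T and B cells enriched on nylon-wool column, stimulated with 5 μg/mL ConA (T) or 10 μg/mL LPS (B). Then handled as the tumor-cell MTT assay: 48 h exposure, 570 nm read, five concentrations 1–50 μM, 0.5% DMSO final, triplicate. Cyclosporin A and mycophenolate mofetil as positive controls.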

A further experiment concerns B-cell. As to the kind of experiment: Cytotoxicity against LPS-stimulated Balb/c mouse B cells assessed as reduction in cell viability after 48 hrs by MTT assay. The method, boiled down:
as §2

For a further experiment, the system named is SW1990. Kind of experiment: Cytotoxicity against human SW1990 cells assessed as reduction in cell viability after 48 hrs by MTT assay. Conditions: SW1990, 48 h. The method, boiled down:
as §1

The next experiment relates to HepG2. Kind of experiment: Cytotoxicity against human HepG2 cells assessed as reduction in cell viability after 48 hrs by MTT assay. The conditions noted are these: HepG2, 48 h. The method, boiled down:
as §1

Where only a bound is given, the exact number is not on record here.

Consider `COC(=O)[C@]1(C)CCC[C@]23C(O)O[C@H](C[C@H]4[C@@H](C)c5ccoc5C[C@@H]42)[C@H]31` (some centres not stated), for which the IC50 with A2780, with B16, in the experiment on Panc02, in the experiment with T-cell and with B-cell was over 10 µM in each case.

As to `COC(=O)[C@@]1(C)[C@@H]2CC[C@@H]3[C@@H]4[C@@H](OC[C@@]42CC[C@@H]1O)c1occc1[C@@H]3C`, the IC50 with SW1990 was 2.9 to 8.9 µM; in the experiment with A2780, over 10 µM; with B16 it was over 10 µM; with Panc02, over 10 µM; in the experiment with T-cell it was over 10 µM; in the experiment with B-cell it was over 10 µM.

For the compound `COC(=O)[C@]1(C)[C@@H](O)CC[C@@]23C(=O)O[C@H]4c5occc5[C@H](C)[C@H](CC[C@@H]12)[C@H]43`, the IC50 in the experiment with SW1990 was 2.9 to 8.9 µM; with A2780 it was over 10 µM; with B16, over 10 µM; in the experiment with Panc02, over 10 µM; in the experiment on T-cell, over 10 µM; in the experiment with B-cell it was over 10 µM.

Consider `COC(=O)[C@]1(C)CCC[C@]23CO[C@H]4c5occc5[C@H](C)[C@@H]([C@H]42)[C@@H](OC(C)=O)C[C@H]31`, for which the IC50 with A2780, in the experiment on B16, in the experiment on Panc02, in the experiment on T-cell and with B-cell was over 10 µM in each case.

Take `COC(=O)[C@]1(C)CCC[C@@]2(COC(C)=O)[C@H]1[C@H](O)C[C@H]1[C@@H](C)C3=CC(=O)O[C@]3(OC)C[C@@H]12`: the IC50 in the experiment with A2780, with B16, with Panc02, in the experiment on T-cell and in the experiment with B-cell was over 10 µM throughout.

`COC(=O)[C@]1(C)CCC[C@@]2(COC(C)=O)[C@H]1[C@H](O)C[C@H]1[C@@H](C)c3ccoc3C[C@@H]12`: the IC50 with SW1990 is 2.9 to 8.9 µM; in the experiment on HepG2, 3.9 µM; in the experiment on A2780, over 10 µM; in the experiment with B16, over 10 µM; in the experiment on Panc02, over 10 µM; with T-cell, over 10 µM. In the experiment on B-cell, the IC50 is over 10 µM.

With `C=C1CC[C@@H]2[C@](C)(CCC[C@]2(C)C(=O)O)[C@H]1CC(=O)/C(C)=C/CO`, the IC50 with A2780, with B16, in the experiment with Panc02, in the experiment with T-cell and in the experiment on B-cell was over 10 µM in each case.

Take `COC(=O)[C@]1(C)[C@@H](OC(C)=O)CC[C@@]23C(=O)O[C@H]4c5occc5[C@H](C)[C@H](CC[C@@H]12)[C@H]43`: the IC50 with A2780, with B16, in the experiment with Panc02, in the experiment with T-cell and with B-cell was over 10 µM in each case.

For the compound `COC(=O)[C@]1(C)[C@@H](OC(C)=O)CC[C@@]23CO[C@H]4c5occc5[C@H](C)[C@H](CC[C@H]21)[C@H]43`, the IC50 in the experiment on A2780, in the experiment on B16, in the experiment with Panc02, in the experiment with T-cell and in the experiment with B-cell was over 10 µM throughout.

As for `COC(=O)[C@]1(C)CCC[C@]23CO[C@H]4c5occc5[C@H](C)[C@@H]([C@H]42)[C@@H](O)C[C@H]31`, the IC50 is 2.9 to 8.9 µM in the experiment on SW1990; over 10 µM with A2780; over 10 µM in the experiment on B16; over 10 µM with Panc02; over 10 µM with T-cell; over 10 µM in the experiment with B-cell.

Regarding `COC(=O)[C@@]1(C)[C@@H](OC(C)=O)CC[C@]2(C(=O)O)[C@H]3Cc4occc4[C@H](C)[C@@H]3CC[C@@H]12`, the IC50 in the experiment on A2780, in the experiment with B16, with Panc02, with T-cell and with B-cell was over 10 µM in each case.

As for `COC(=O)[C@]1(C)CCC[C@]2(COC(C)=O)c3cc4occc4c(C)c3C[C@@H](OC(C)=O)[C@H]21`, the IC50 was 2.9 to 8.9 µM in the experiment with SW1990; over 10 µM with A2780; over 10 µM with B16; over 10 µM in the experiment with Panc02; over 10 µM in the experiment on T-cell; over 10 µM in the experiment with B-cell.

As to `C=C1CC[C@@H]2[C@](C)(CCC[C@]2(C)C(=O)O)[C@H]1/C=C/C(C)=O`, the IC50 with A2780, with B16, in the experiment with Panc02, with T-cell and in the experiment with B-cell was over 10 µM in each case.

As to `Nc1ccn([C@@H]2O[C@H](CO)[C@@H](O)C2(F)F)c(=O)n1` [GEMCITABINE], in the experiment on SW1990, the IC50 was determined as 2.3 µM.

A word on the IC50: it is the concentration that inhibits the measured activity by half.
